In ChEMBL document CHEMBL1250479, “Biological diversity from a structurally diverse library: systematically scanning conformational space using a pyranose scaffold” (J Med Chem, 2010):

Columns and labels:
[1] = biological target: T1, Melanin-concentrating hormone receptor 1 (Homo sapiens, UniProt Q99705); test: Displacement of [I125I]MCH from human MCH1 receptor expressed in CHO cells by scintillation counting; assay type: cell-based
Procedure, shortened: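 SPA competition on membranes of CHO cells stably expressing human MCH1, premixed with WGA-PVT beads (0.25 mg/well). Test compound was added at increasing concentrations with [125I]-MCH in HEPES pH 7.4 buffer containing CaCl2, MgCl2 and 0.2% BSA, incubated 2 h at room temperature, then scintillation-counted. Phe-(D)Tyr-MCH served as reference ligand; IC50 came from sigmoidal dose-response fits.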

[2] = biological target: Somatostatin receptor type 1 (Homo sapiens, UniProt P30872); test: Displacement of [125I]iodotyrosyl from human SST1 receptor expressed in CHO cells; assay type: cell-based
Procedure, shortened: (§1)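 Membranes from CHO cells stably expressing cloned human sst1–5 were used at 2 µg protein/well (sst1), 0.2 (sst2) or 0.7 (sst3, sst4, sst5). After GF/B filtration, bound label was counted. Nonspecific binding used 1 µM SST28; Ki came from single-site fits with known Kd; tested once in duplicate.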

[3] = biological target: Somatostatin receptor type 2 (Homo sapiens, UniProt P30874); test: Displacement of [125I]iodotyrosyl from human SST2 receptor expressed in CHO cells; assay type: cell-based; procedure, shortened: as §1
[4] = biological target: Somatostatin receptor type 4 (Homo sapiens, UniProt P31391); test: Displacement of [125I]iodotyrosyl from human SST4 receptor expressed in CHO cells; assay type: cell-based; procedure, shortened: as §1
[5] = biological target: Somatostatin receptor type 5 (Homo sapiens, UniProt P35346); test: Displacement of [125I]iodotyrosyl from human SST5 receptor expressed in CHO cells; assay type: cell-based; procedure, shortened: as §1
[6] = biological target: Somatostatin receptor type 3 (Homo sapiens, UniProt P32745); test: Displacement of [125I]iodotyrosyl from human SST3 receptor expressed in CHO cells; assay type: cell-based; procedure, shortened: as §1
[7] = biological target: T1, Melanin-concentrating hormone receptor 1; test: Displacement of [I125I]MCH from human MCH1 receptor expressed in CHO cells (empty) by scintillation counting; conditions: 3 uM

Sequence of Somatostatin receptor type 1 (P30872 whole entry): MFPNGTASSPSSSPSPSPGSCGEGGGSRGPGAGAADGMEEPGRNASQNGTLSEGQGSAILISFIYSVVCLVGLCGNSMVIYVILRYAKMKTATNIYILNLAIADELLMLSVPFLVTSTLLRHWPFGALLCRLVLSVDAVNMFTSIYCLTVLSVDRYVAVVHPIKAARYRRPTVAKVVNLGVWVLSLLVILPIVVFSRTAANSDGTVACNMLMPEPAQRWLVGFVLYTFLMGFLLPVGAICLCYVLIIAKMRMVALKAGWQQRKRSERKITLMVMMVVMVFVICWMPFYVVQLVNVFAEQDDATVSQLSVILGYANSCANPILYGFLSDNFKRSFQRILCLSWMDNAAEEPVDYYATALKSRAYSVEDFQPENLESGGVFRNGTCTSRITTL
Sequence of Somatostatin receptor type 2 (P30874 whole entry): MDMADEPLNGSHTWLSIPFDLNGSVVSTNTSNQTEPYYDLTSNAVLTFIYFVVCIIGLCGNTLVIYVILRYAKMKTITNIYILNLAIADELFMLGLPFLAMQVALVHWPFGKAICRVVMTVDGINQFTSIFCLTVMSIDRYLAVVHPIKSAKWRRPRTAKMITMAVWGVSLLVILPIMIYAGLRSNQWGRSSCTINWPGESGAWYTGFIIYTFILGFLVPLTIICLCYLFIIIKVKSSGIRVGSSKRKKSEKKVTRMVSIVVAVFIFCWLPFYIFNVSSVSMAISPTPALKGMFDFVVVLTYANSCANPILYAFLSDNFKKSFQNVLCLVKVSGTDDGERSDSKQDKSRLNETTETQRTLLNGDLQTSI
T1 sequence (Q99705 whole entry): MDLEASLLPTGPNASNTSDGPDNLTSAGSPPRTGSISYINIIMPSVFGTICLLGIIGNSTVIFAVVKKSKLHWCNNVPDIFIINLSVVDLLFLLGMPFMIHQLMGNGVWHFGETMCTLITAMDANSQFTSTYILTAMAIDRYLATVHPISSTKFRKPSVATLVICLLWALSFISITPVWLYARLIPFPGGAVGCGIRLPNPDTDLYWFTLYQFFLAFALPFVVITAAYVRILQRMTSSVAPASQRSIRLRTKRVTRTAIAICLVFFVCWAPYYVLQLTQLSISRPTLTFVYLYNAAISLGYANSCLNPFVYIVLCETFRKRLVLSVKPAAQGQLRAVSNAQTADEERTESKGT
Sequence of Somatostatin receptor type 5 (P35346 whole entry): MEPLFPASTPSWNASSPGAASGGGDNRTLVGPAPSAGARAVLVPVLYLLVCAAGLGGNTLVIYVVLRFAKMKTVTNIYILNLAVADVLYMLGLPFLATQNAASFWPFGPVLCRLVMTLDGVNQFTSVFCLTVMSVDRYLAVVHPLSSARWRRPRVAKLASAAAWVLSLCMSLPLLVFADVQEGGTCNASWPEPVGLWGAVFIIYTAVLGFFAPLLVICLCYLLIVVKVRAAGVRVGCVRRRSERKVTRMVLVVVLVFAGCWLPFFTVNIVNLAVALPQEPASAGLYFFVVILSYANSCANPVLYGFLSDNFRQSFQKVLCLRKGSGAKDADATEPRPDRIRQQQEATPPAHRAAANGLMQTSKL
Sequence of Somatostatin receptor type 4 (P31391 whole entry): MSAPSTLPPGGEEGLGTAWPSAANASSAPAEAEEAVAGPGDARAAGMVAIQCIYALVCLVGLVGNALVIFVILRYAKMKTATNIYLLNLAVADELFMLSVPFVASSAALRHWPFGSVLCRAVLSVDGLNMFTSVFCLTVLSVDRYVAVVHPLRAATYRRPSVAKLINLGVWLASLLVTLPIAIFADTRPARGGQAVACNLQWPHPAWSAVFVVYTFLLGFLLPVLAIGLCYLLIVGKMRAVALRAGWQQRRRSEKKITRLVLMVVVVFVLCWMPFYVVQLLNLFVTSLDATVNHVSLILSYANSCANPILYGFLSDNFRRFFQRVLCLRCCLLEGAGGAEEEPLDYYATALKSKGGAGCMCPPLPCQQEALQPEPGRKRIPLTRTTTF
Sequence of Somatostatin receptor type 3 (P32745 whole entry): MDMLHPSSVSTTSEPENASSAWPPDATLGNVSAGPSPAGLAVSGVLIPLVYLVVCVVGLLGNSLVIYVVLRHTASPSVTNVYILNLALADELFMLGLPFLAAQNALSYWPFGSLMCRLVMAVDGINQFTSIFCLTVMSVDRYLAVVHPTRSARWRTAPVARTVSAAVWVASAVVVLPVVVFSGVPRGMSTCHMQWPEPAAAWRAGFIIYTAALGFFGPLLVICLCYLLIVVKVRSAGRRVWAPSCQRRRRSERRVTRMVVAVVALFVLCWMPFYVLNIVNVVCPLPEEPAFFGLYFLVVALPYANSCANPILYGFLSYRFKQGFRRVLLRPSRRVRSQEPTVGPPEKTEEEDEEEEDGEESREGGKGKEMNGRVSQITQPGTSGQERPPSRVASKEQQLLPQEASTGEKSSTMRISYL

Structure (SMILES): COC[C@H]1OC(OCc2ccc3ccccc3c2)[C@H](NC(=O)CCN=C(N)N)[C@@H](OCc2ccc3ccccc3c2)[C@@H]1O (some centres undefined)
- Ki [1]: 6300 nM

Structure (SMILES): COC[C@H]1O[C@H](OCCc2ccccc2)[C@H](NC(=O)CCCN)[C@H](OCc2ccc3ccccc3c2)[C@@H]1O
- IC50 [2]: > 10000 nM
- IC50 [3]: 6100 nM
- IC50 [4]: > 10000 nM
- IC50 [5]: 200 nM
- IC50 [6]: 8400 nM

Structure (SMILES): COC[C@H]1O[C@H](OCc2ccc(Cl)cc2)[C@H](NC(=O)CCCN=C(N)N)[C@@H](OCc2ccc(Cl)cc2)[C@@H]1O
- IC50 [1]: 120 nM

Structure (SMILES): CS[C@@H]1O[C@H](COCc2ccc3ccccc3c2)[C@@H](O)[C@@H](OCc2ccc3ccccc3c2)[C@H]1NC(=O)CCN
- IC50 [4]: 440 nM

Structure (SMILES): COC[C@H]1O[C@H](OCc2ccc(Cl)cc2)[C@H](NC(=O)CCCN=C(N)N)[C@@H](OCc2ccc3ccccc3c2)[C@@H]1O
- IC50 [1]: 450 nM

Structure (SMILES): COC[C@H]1OC(OCCc2ccccc2)[C@H](NC(=O)CCCN=C(N)N)[C@@H](OCc2ccc(Cl)cc2)[C@@H]1O (some centres undefined)
- Ki [1]: 3500 nM

Structure (SMILES): COC[C@H]1O[C@@H](OCc2ccc3ccccc3c2)[C@H](NC(=O)CCCN)[C@@H](OCc2ccc(Cl)cc2)[C@@H]1O
- IC50 [2]: > 10000 nM
- IC50 [3]: > 10000 nM
- IC50 [4]: > 10000 nM
- IC50 [5]: 50 nM

Structure (SMILES): COC[C@H]1O[C@H](OCc2ccc3ccccc3c2)[C@H](NC(=O)CCCN)[C@H](OCc2ccc(Cl)cc2)[C@@H]1O
- IC50 [2]: > 10000 nM
- IC50 [3]: > 10000 nM
- IC50 [4]: > 10000 nM
- IC50 [5]: 70 nM
- IC50 [6]: 500 nM

Structure (SMILES): COC[C@H]1OC(OCc2ccc3ccccc3c2)[C@H](NC(=O)CN=C(N)N)[C@@H](OCc2ccc(Cl)cc2)[C@@H]1O (some centres undefined)
- Ki [1]: 6600 nM

Structure (SMILES): CS[C@@H]1O[C@H](COCc2ccc(Cl)cc2)[C@@H](O)[C@@H](OCc2ccc3ccccc3c2)[C@H]1NC(=O)CCCN=C(N)N
- IC50 [4]: 720 nM

Structure (SMILES): COC[C@H]1O[C@@H](OCc2ccc(Cl)cc2)[C@H](NC(=O)CCCN=C(N)N)[C@@H](OCc2ccc3ccccc3c2)[C@@H]1O
- IC50 [7]: > 3000 nM

Structure (SMILES): COC[C@H]1O[C@H](OCc2ccc3ccccc3c2)[C@H](NC(=O)CCCN=C(N)N)[C@@H](OCc2ccc(Cl)cc2)[C@@H]1O
- IC50 [1]: 920 nM

Structure (SMILES): CS[C@@H]1O[C@H](COCc2ccccc2)[C@@H](O)[C@@H](OCc2ccc3ccccc3c2)[C@H]1NC(=O)CCN
- IC50 [4]: 660 nM

Structure (SMILES): COC[C@H]1OC(OCc2ccc(Cl)cc2)[C@H](NC(=O)CCCN=C(N)N)[C@@H](OCc2ccc3ccccc3c2)[C@@H]1O (some centres undefined)
- Ki [1]: 2600 nM

Structure (SMILES): COC[C@H]1O[C@@H](OCCc2ccccc2)[C@H](NC(=O)CCCN)[C@@H](OCc2ccc3ccccc3c2)[C@@H]1O
- IC50 [2]: > 10000 nM
- IC50 [3]: 3320 nM
- IC50 [4]: > 10000 nM
- IC50 [5]: 180 nM
- IC50 [6]: 1320 nM

Structure (SMILES): COC[C@H]1OC(OCc2ccc3ccccc3c2)[C@H](NC(=O)CCCN=C(N)N)[C@@H](OCc2ccc(Cl)cc2)[C@@H]1O (some centres undefined)
- Ki [1]: 1800 nM

Structure (SMILES): COC[C@H]1O[C@H](OCc2ccc3ccccc3c2)[C@H](NC(=O)CCCN=C(N)N)[C@@H](OCc2ccc3ccccc3c2)[C@@H]1O
- IC50 [1]: 1160 nM

Structure (SMILES): COC[C@H]1O[C@@H](OCc2ccc3ccccc3c2)[C@H](NC(=O)CCCN=C(N)N)[C@@H](OCc2ccc(Cl)cc2)[C@@H]1O
- IC50 [1]: 1750 nM

Structure (SMILES): CS[C@@H]1O[C@H](COCc2ccc(Cl)cc2)[C@@H](O)[C@@H](OCc2ccc3ccccc3c2)[C@H]1NC(=O)CCN
- IC50 [2]: 9590 nM
- IC50 [3]: 980 nM
- IC50 [4]: 430 nM
- IC50 [5]: 6000 nM
- IC50 [6]: 6330 nM

Structure (SMILES): COC[C@H]1O[C@@H](OCc2ccc3ccccc3c2)[C@H](NC(=O)CCN)[C@@H](OCc2ccc3ccccc3c2)[C@@H]1O
- IC50 [2]: 2800 nM
- IC50 [3]: 650 nM
- IC50 [4]: 4000 nM
- IC50 [5]: 20 nM
- IC50 [6]: 380 nM

Structure (SMILES): COC[C@H]1OC(OCCc2ccccc2)[C@H](NC(=O)CCN)C(OCc2ccc3ccccc3c2)[C@@H]1O (some centres undefined)
- IC50 [5]: 160 nM

Structure (SMILES): COC[C@H]1O[C@H](OCCc2ccccc2)[C@H](NC(=O)CCCN=C(N)N)[C@@H](OCc2ccc(Cl)cc2)[C@@H]1O
- IC50 [1]: 540 nM

Structure (SMILES): COC[C@H]1OC(OCc2ccc(Cl)cc2)[C@H](NC(=O)CCCN=C(N)N)[C@@H](OCc2ccc(Cl)cc2)[C@@H]1O (some centres undefined)
- Ki [1]: 1200 nM

Structure (SMILES): COC[C@H]1OC(OCc2ccc3ccccc3c2)[C@H](NC(=O)CCCN=C(N)N)[C@@H](OCc2ccc3ccccc3c2)[C@@H]1O (some centres undefined)
- Ki [1]: 5100 nM

Structure (SMILES): COC[C@H]1O[C@@H](OCc2ccc(Cl)cc2)[C@H](NC(=O)CCCN=C(N)N)[C@@H](OCc2ccc(Cl)cc2)[C@@H]1O
- IC50 [1]: 1660 nM

Structure (SMILES): CS[C@@H]1O[C@H](COCc2ccccc2)[C@@H](O)[C@@H](OCc2ccc3ccccc3c2)[C@H]1NC(=O)CCN=C(N)N
- IC50 [4]: 180 nM
